Assays:
Type in all cases: functional
UACC-62 = experiment: Growth inhibition of human UACC62 cells at 10 uM after 48 hrs by coulter counting; conditions: UACC-62, 48 h, read-out: GI
Method in brief: (§1)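 Single-dose screen in the NCI 60 human tumor cell line panel (nine subpanels). Compounds dissolved in DMSO and diluted in phosphate buffered saline, keeping final DMSO below 1%. Added in duplicate wells to cells at 6 × 10⁴ cells/ml. Controls held PBS and DMSO at matching dilutions. Incubated at 37 °C, humidified, 5% CO₂. Reported as percent growth of treated cells.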

UACC-257 = experiment: Growth inhibition of human UACC257 cells at 10 uM after 48 hrs by coulter counting; conditions: UACC-257, 48 h, read-out: GI; method in brief: as §1
KM12 = experiment: Growth inhibition of human KM12 cells at 10 uM after 48 hrs by coulter counting; conditions: KM12, 48 h, read-out: GI
Method in brief: (§2)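 Single-dose primary screen across the full NCI 60-cell-line panel. Stocks were made in DMSO and diluted in PBS to a final DMSO below 1%. Cultures at 6 × 10⁴ cells/ml were run in duplicate wells alongside PBS/DMSO vehicle controls at 37 °C in humidified 5% CO₂. Data were expressed as percent growth of treated cells.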

A549 = experiment: Growth inhibition of human A549 cells at 10 uM after 48 hrs by coulter counting; conditions: A549, 48 h, read-out: GI; method in brief: as §2
IGROV-1 = experiment: Growth inhibition of human IGROV1 cells at 10 uM after 48 hrs by coulter counting; conditions: IGROV-1, 48 h, read-out: GI; method in brief: as §2
MOLT-4 = experiment: Growth inhibition of human MOLT4 cells at 10 uM after 48 hrs by coulter counting; conditions: MOLT-4, 48 h, read-out: GI; method in brief: as §2
M14 = experiment: Growth inhibition of human M14 cells at 10 uM after 48 hrs by coulter counting; conditions: M14, 48 h, read-out: GI; method in brief: as §2
MCF7 = experiment: Growth inhibition of human MCF7 cells at 10 uM after 48 hrs by coulter counting; conditions: MCF7, 48 h, read-out: GI; method in brief: as §2
SNB-75 = experiment: Growth inhibition of human SNB75 cells at 10 uM after 48 hrs by coulter counting; conditions: SNB-75, 48 h, read-out: GI; method in brief: as §2
UO-31 = experiment: Growth inhibition of human UO31 cells at 10 uM after 48 hrs by coulter counting; conditions: UO-31, 48 h, read-out: GI; method in brief: as §1
BT-549 = experiment: Growth inhibition of human BT549 cells at 10 uM after 48 hrs by coulter counting; conditions: BT-549, 48 h, read-out: GI; method in brief: as §2
K562 = experiment: Growth inhibition of human K562 cells at 10 uM after 48 hrs by coulter counting; conditions: K562, 48 h, read-out: GI; method in brief: as §2
NCI-H460 = experiment: Growth inhibition of human NCI-H460 cells at 10 uM after 48 hrs by coulter counting; conditions: NCI-H460, 48 h, read-out: GI; method in brief: as §2
EKVX = experiment: Growth inhibition of human EKVX cells at 10 uM after 48 hrs by coulter counting; conditions: read-out: GI; method in brief: as §2
NCI-H522 = experiment: Growth inhibition of human NCI-H522 cells at 10 uM after 48 hrs by coulter counting; conditions: NCI-H522, 48 h, read-out: GI; method in brief: as §2
A498 = experiment: Growth inhibition of human A498 cells at 10 uM after 48 hrs by coulter counting; conditions: A498, 48 h, read-out: GI; method in brief: as §2
NCI-H23 = experiment: Growth inhibition of human NCI-H23 cells at 10 uM after 48 hrs by coulter counting; conditions: NCI-H23, 48 h, read-out: GI; method in brief: as §2
NCI-H226 = experiment: Growth inhibition of human NCI-H226 cells at 10 uM after 48 hrs by coulter counting; conditions: NCI-H226, 48 h, read-out: GI; method in brief: as §2
CCRF-CEM = experiment: Growth inhibition of human CCRF-CEM cells at 10 uM after 48 hrs by coulter counting; conditions: read-out: GI; method in brief: as §2
ACHN = experiment: Growth inhibition of human ACHN cells at 10 uM after 48 hrs by coulter counting; conditions: read-out: GI; method in brief: as §2
SK-MEL-2 = experiment: Growth inhibition of human SK-MEL-2 cells at 10 uM after 48 hrs by coulter counting; conditions: SK-MEL-2, 48 h, read-out: GI; method in brief: as §2
MDA-MB-435 = experiment: Growth inhibition of human MDA-MB-435 cells at 10 uM after 48 hrs by coulter counting; conditions: MDA-MB-435, 48 h, read-out: GI; method in brief: as §2
[1] = Growth inhibition of human NCI-322M cells at 10 uM after 48 hrs by coulter counting; conditions: read-out: GI; method in brief: as §2
SF-268 = experiment: Growth inhibition of human SF268 cells at 10 uM after 48 hrs by coulter counting; conditions: SF-268, 48 h, read-out: GI; method in brief: as §2
HOP-62 = experiment: Growth inhibition of human HOP62 cells at 10 uM after 48 hrs by coulter counting; conditions: HOP-62, 48 h, read-out: GI; method in brief: as §2
T47D = experiment: Growth inhibition of human T47D cells at 10 uM after 48 hrs by coulter counting; conditions: read-out: GI; method in brief: as §1
LOX IMVI = experiment: Growth inhibition of human LOXIMVI cells at 10 uM after 48 hrs by coulter counting; conditions: read-out: GI; method in brief: as §2
SNB-19 = experiment: Growth inhibition of human SNB19 cells at 10 uM after 48 hrs by coulter counting; conditions: SNB-19, 48 h, read-out: GI; method in brief: as §2
CAKI-1 = experiment: Growth inhibition of human Caki1 cells at 10 uM after 48 hrs by coulter counting; conditions: CAKI-1, 48 h, read-out: GI; method in brief: as §2
RPMI-8226 = experiment: Growth inhibition of human RPMI8226 cells at 10 uM after 48 hrs by coulter counting; conditions: RPMI-8226, 48 h, read-out: GI; method in brief: as §2
U-251 = experiment: Growth inhibition of human U251 cells at 10 uM after 48 hrs by coulter counting; conditions: U-251, 48 h, read-out: GI; method in brief: as §1
OVCAR-4 = experiment: Growth inhibition of human OVCAR4 cells at 10 uM after 48 hrs by coulter counting; conditions: OVCAR-4, 48 h, read-out: GI; method in brief: as §2
HCC 2998 = experiment: Growth inhibition of human HCC2998 cells at 10 uM after 48 hrs by coulter counting; conditions: HCC 2998, 48 h, read-out: GI; method in brief: as §2
DU-145 = experiment: Growth inhibition of human DU145 cells at 10 uM after 48 hrs by coulter counting; conditions: DU-145, 48 h, read-out: GI; method in brief: as §2
NCI/ADR-RES = experiment: Growth inhibition of human NCI/ADR-RES cells at 10 uM after 48 hrs by coulter counting; conditions: read-out: GI; method in brief: as §2
HL-60(TB) = experiment: Growth inhibition of human HL-60(TB) cells at 10 uM after 48 hrs by coulter counting; conditions: HL-60, 48 h, read-out: GI
Method in brief: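 Test compound was dissolved in DMSO and diluted in phosphate-buffered saline to a final DMSO level below 1%. Dilutions were plated in duplicate with cell culture at 6 × 10⁴ cells/ml. Vehicle controls held PBS and DMSO at matching dilutions. Incubation was at 37 °C, humidified, under 5% CO₂. Data were reported as percent growth of treated cells.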

HT-29 = experiment: Growth inhibition of human HT-29 cells at 10 uM after 48 hrs by coulter counting; conditions: HT-29, 48 h, read-out: GI; method in brief: as §2
HCT-116 = experiment: Growth inhibition of human HCT116 cells at 10 uM after 48 hrs by coulter counting; conditions: HCT-116, 48 h, read-out: GI; method in brief: as §2
SF-295 = experiment: Growth inhibition of human SF295 cells at 10 uM after 48 hrs by coulter counting; conditions: SF-295, 48 h, read-out: GI; method in brief: as §2
SK-MEL-5 = experiment: Growth inhibition of human SK-MEL-5 cells at 10 uM after 48 hrs by coulter counting; conditions: SK-MEL-5, 48 h, read-out: GI; method in brief: as §2
SK-MEL-28 = experiment: Growth inhibition of human SK-MEL-28 cells at 10 uM after 48 hrs by coulter counting; conditions: SK-MEL-28, 48 h, read-out: GI; method in brief: as §2

CC1=CSC2=NC3=C(CCC/C3=C\c3cccs3)C(c3cccs3)N12 (stereo unspecified)
inhibition of growth at 10 µM (UACC-62): > 10% | inhibition of growth at 10 µM (UACC-257): > 10% | inhibition of growth at 10 µM (KM12): > 10% | inhibition of growth at 10 µM (A549): > 10% | inhibition of growth at 10 µM (IGROV-1): > 10% | inhibition of growth at 10 µM (MOLT-4): > 10% | inhibition of growth at 10 µM (M14): > 10% | inhibition of growth at 10 µM (MCF7): > 10% | inhibition of growth at 10 µM (SNB-75): 16.6% | inhibition of growth at 10 µM (UO-31): 24.5% | inhibition of growth at 10 µM (BT-549): > 10% | inhibition of growth at 10 µM (K562): > 10% | inhibition of growth at 10 µM (NCI-H460): > 10% | inhibition of growth at 10 µM (EKVX): > 10% | inhibition of growth at 10 µM (NCI-H522): > 10% | inhibition of growth at 10 µM (A498): 14.3% | inhibition of growth at 10 µM (NCI-H23): > 10% | inhibition of growth at 10 µM (NCI-H226): > 10% | inhibition of growth at 10 µM (CCRF-CEM): > 10% | inhibition of growth at 10 µM (ACHN): > 10% | inhibition of growth at 10 µM (SK-MEL-2): > 10% | inhibition of growth at 10 µM (MDA-MB-435): > 10% | inhibition of growth at 10 µM [1]: > 10% | inhibition of growth at 10 µM (SF-268): > 10% | inhibition of growth at 10 µM (HOP-62): 11.3% | inhibition of growth at 10 µM (T47D): > 10% | inhibition of growth at 10 µM (LOX IMVI): > 10% | inhibition of growth at 10 µM (SNB-19): > 10% | inhibition of growth at 10 µM (CAKI-1): > 10% | inhibition of growth at 10 µM (RPMI-8226): > 10% | inhibition of growth at 10 µM (U-251): > 10% | inhibition of growth at 10 µM (OVCAR-4): > 10% | inhibition of growth at 10 µM (HCC 2998): > 10% | inhibition of growth at 10 µM (DU-145): > 10% | inhibition of growth at 10 µM (NCI/ADR-RES): > 10% | inhibition of growth at 10 µM (HL-60(TB)): 11.4% | inhibition of growth at 10 µM (HT-29): > 10% | inhibition of growth at 10 µM (HCT-116): > 10% | inhibition of growth at 10 µM (SF-295): > 10% | inhibition of growth at 10 µM (SK-MEL-5): > 10% | inhibition of growth at 10 µM (SK-MEL-28): > 10%
